# High-throughput results as filed in PubChem.
# ABCB6 inh MLPCN: human ABCB6 transporter inhibition; K562-ABCB6 porphyrin accumulation, flow cytometry, 1 h; active compounds read low; AID 602162; 0.19% of 360,000 active; fluorescence ratio to DMSO, % at 10 µM; Q9NP58;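 active = fluorescence ratio to DMSO below 75%, the collection mean minus 3 SD; inconclusive = too few cells collected in the well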;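 note: signal is porphyrin accumulated inside mitochondria; 100% equals median channel fluorescence of DMSO control wells; lower ratio means ABCB6 inhibition with less porphyrin fluorescence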
# Granule exo inh: lytic granule exocytosis inhibition; TALL-104 LAMP-1 surface exposure, flow cytometry; cells stimulated with thapsigargin and PMA; inhibition, % at 10 µM; 0.66% of 360,000 active;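 active = inhibition above about 55%, limit read from the data; inconclusive = no clear call, values can overlap the other calls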
# ATG4B inhibitor: inhibitors of human ATG4B cysteine protease | Q9Y4P1 | ATG4B cleavage of LC3-PLA2, NBD-HPC fluorescence, 1 h | inhibition, % at 8.33 µM | 0.51% of 340,000 active; in the data active = inhibition above about 40%
# Target sequence (Q9Y4P1 whole entry, looked up): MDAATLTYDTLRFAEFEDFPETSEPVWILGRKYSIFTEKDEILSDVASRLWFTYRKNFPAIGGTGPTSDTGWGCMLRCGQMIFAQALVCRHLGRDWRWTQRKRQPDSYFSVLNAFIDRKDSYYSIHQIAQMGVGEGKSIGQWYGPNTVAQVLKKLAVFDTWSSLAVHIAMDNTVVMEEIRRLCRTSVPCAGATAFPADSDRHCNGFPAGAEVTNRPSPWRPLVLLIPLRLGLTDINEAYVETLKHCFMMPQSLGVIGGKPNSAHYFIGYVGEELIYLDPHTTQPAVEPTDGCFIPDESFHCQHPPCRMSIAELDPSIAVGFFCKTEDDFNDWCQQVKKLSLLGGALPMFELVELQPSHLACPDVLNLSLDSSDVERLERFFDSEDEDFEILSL
# Myeloid diff MLP: myeloid differentiation induction; ER-HoxA9 myeloid progenitors, lysozyme-GFP differentiation, flow cytometry; calls only at 10 µM; 1% of 360,000 active; AID 624256;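 active = normalized GFP-positive differentiation at or above the plate's own cutoff, the solvent-only control mean plus 3 SD; inconclusive = no clear call, values can overlap the other calls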;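 note: cells exposed to compound for four days before flow analysis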
# CendR NRP1 mod: alters CendR peptide binding to human NRP-1; AID 602438; 0.85% of 360,000 active; FAM-RPARPAR peptide binding to NRP-1, fluorescence polarization; inhibition, % at 25 µM;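 active = inhibition or corrected inhibition above about 18%, plus a signal ratio from 0.5 to 1.5, limit read from the data, passing the limit was not always enough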
# Arr AP2 block: inhibitors of human beta-arrestin and AP2 interaction; inhibition, % at 10 µM; 0.31% of 340,000 active; FITC-arrestin peptide / GST-AP2 beads, flow cytometry; AP2 beta2 appendage carries R879A mutation;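 active = inhibition above a set limit, near 3 SD of compounds lacking own fluorescence, cut at about 54% in these data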;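 note: plate controls were DMSO wells for no effect and 5 µM unlabelled arrestin peptide for full effect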
#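 test system = AP2 appendage R879A on GSH beads | buffer or medium = PBS plus Tween 20 (0.05%) and BSA (0.1%) | incubation = 12 min plus 1 h, RT | detection = bead flow cytometry, FITC channel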
# Numbers without * were called inactive; i = inactive; u = inconclusive; x = no result shown; + = active, no number. This is a sample that favours compounds with a hit; in the whole collection about 3.3% have one here.
SMILES,ABCB6 inh MLPCN,Granule exo inh,ATG4B inhibitor,Myeloid diff MLP,CendR NRP1 mod,Arr AP2 block
O=C(c1ccco1)N1CCN(c2ccc([N+](=O)[O-])c(N3CCOCC3)c2)CC1,107,0,-9,i,-5,12
Cc1ccc(CNS(=O)(=O)c2ccc(-c3cnc(C4CC4)o3)cc2)cc1,98,-2,-10,i,21*,-3
C=CCNC(=O)C1CCC(CNc2nc(=S)[nH]c3ccccc23)CC1 (centres undefined),99,-10,3,i,6,14
CC(C)(C)c1ccc(CNC(=O)c2ccc3c(c2)NC(=O)CO3)cc1,109,-1,-13,+,-4,19
Cc1ccnc(N2CCC(C(=O)Nc3ccc4c(c3)OCCO4)CC2)n1,97,2,-7,i,25*,-5
CC1Oc2ccccc2N(CC(=O)N2CCCCCC2)C1=O (centres undefined),96,-6,0,i,3,47
COc1cc(CC(=O)NC2CCCc3ccccc32)cc(OC)c1OC (centres undefined),98,60*,-3,i,2,-9
Cc1onc(-c2ccc(Cl)cc2Cl)c1-c1csc(COc2ccccc2)n1,98,-2,0,i,27*,7
COc1ccc(CC(=O)OCc2cc3ccccc3[nH]c2=O)cc1,100,1,-13,i,25*,3
CC(=O)Nc1cccc(-c2csc(C(O)c3ccc(F)cc3)n2)c1 (centres undefined),96,2,x,i,-6,x
Oc1ccccc1-c1nnc(COc2ccc(Cl)cc2Cl)o1,96,-6,2,+,-6,-6
Cc1ccccc1CN(C)CCS(=O)(=O)c1cc(Cl)ccc1Cl,97,3,5,i,16,-18
Cc1sc2nc(SCc3ccc(C(=O)O)cc3)n(Cc3ccco3)c(=O)c2c1C,91,8,12,i,-20,24
C[C@@]12C(=O)N(CC3CCCO3)CC(=O)N1[C@@H]1c3ccccc3OC[C@@H]1[C@@H]2c1ccccc1 (some centres undefined),95,-6,x,i,4,-17
CC1NC(=O)c2cc3ccccc3cc2-n2c1nc1ccccc1c2=O (centres undefined),87,3,x,i,0,x
Cc1ccc2nc(SCC(=O)Nc3cccc(S(N)(=O)=O)c3)[nH]c2c1,96,7,-17,i,-11,-2
Cc1cc(C(=O)N2CCCC(N3CCN(c4cccc(C(F)(F)F)c4)CC3)C2)c(C)o1 (centres undefined),95,2,4,i,12,-4
COc1ccccc1N1CCN(C(=O)c2ccc(Cl)c(S(=O)(=O)NCc3ccco3)c2)CC1,95,0,-8,+,7,22
Cc1cccc(NC(=O)CCCn2cc([N+](=O)[O-])cn2)n1,101,-4,-30,i,-1,-5
c1ccc2c(c1)CC1(CCCCC1)n1nnnc1-2,97,2,1,+,7,11
C(=N\Nc1nc(-c2ccccc2)cs1)/c1ccncc1,92,-2,-10,i,-2,7
O=[N+]([O-])c1ccc(NN=C(Oc2ccccc2)c2ccc([N+](=O)[O-])cc2)cc1,125,0,x,+,-48,x
Cc1cc(C)c2c(=O)n(CC(=O)Nc3cccc(Cl)c3C)sc2n1,91,65*,0,i,-11,30
O=C(Nc1ccc(NC(=O)C2CC2)nc1)c1cnccn1,94,0,-14,i,19*,4
Cc1ccc(SCC(=O)OCC(=O)NCCc2ccccc2)cc1C,104,3,7,i,18,-5
SMILES,ABCB6 inh MLPCN,Granule exo inh,ATG4B inhibitor,Myeloid diff MLP,CendR NRP1 mod,Arr AP2 block
C=C(C)COc1ccc2oc(C)c(C(=O)OCCOC)c2c1,67*,-2,0,i,5,-3
COc1ccc(S(=O)(=O)NC2CC2)cc1Br,94,11,7,+,27*,4
c1ccc(-n2nnnc2-c2cccc3ccccc23)cc1,102,12,1,u,7,-3
CCN1/C(=C/C=C2/SC(=Nc3cccc4ncccc34)N(C)C2=O)Sc2ccccc21,205,-8,1,+,-237,10
Cn1c(SCCS(=O)(=O)c2ccc(Cl)cc2)nnc1-c1ccccc1,190,26,3,i,32*,-11
COc1ccc(S(=O)(=O)NC(C)C(=O)N2CCCC2)cc1C (centres undefined),96,-2,-2,i,5,-15
CCCn1c(C)cc(C(=O)CSc2nc3nc(C)cc(C)n3n2)c1C,100,-2,-10,i,33*,3
COc1ccc(CCN2CC(C(=O)NCCc3cnn(C)c3)CCC2=O)cc1 (centres undefined),98,-1,3,i,4,4
CC(=O)C1C(c2ccc(F)cc2)c2c(noc2C)CC1(C)O (centres undefined),100,-11,4,i,-16,0
O=C(NCC1CCCO1)c1ccc(NS(=O)(=O)c2cccc([N+](=O)[O-])c2)cc1 (centres undefined),98,0,-34,i,4,7
C=CCn1c(=O)/c(=C2/SC(C)=C(C)N2CC)s/c1=C1/C(=O)N(CC)C(=S)N1c1ccccc1,106,1,11,+,8,-12
COc1ccc(N2C(=NC(=O)C(C)Oc3ccccc3)SC3CS(=O)(=O)CC32)cc1 (centres undefined),99,-2,-3,i,28*,8
COc1ccc(OC)c(NC(=O)Nc2nnc(COCCO)s2)c1,96,-5,x,i,5,x
Cc1c(C(=O)N(C)Cc2nc3ccccc3c(=O)[nH]2)oc2ccccc12,103,6,-6,+,4,4
CC(C#N)(NC(=O)CN1CCN(S(=O)(=O)c2ccccc2C#N)CC1)C1CC1 (centres undefined),96,0,4,i,-4,2
Cc1noc(NC(=O)c2ccccc2Cl)c1C#N,89,-1,-1,i,5,7
CCc1ccc(-c2ccc3nnc(SCC(N)=O)n3n2)cc1,99,-2,-4,i,24*,-6
Cc1oc(-c2ccc(C(F)(F)F)cc2)nc1CN(Cc1ccccn1)C[C@@H]1CCC(=O)N1,102,-1,4,i,31*,1
COc1ccc(N2CCN(C3CCCN(Cc4ccc(F)cc4Cl)C3)CC2)cc1 (centres undefined),90,30,-3,+,-9,10
O=C(N/N=C/c1ccccc1F)c1ccccc1OCc1ccccc1,96,107*,22,i,-4,-2
CN(C)c1ccc(C=c2c3cc(O)ccc3n3c2cc(-c2ccccc2)[n+]3C)cc1,i,26,32,+,-201,19
O=C(CCSc1nnc(-c2ccncc2)o1)Nc1ccccc1Cl,104,-3,-7,i,11,5
